Data taken from ChEMBL document CHEMBL4706553, “Discovery of potent small molecule PROTACs targeting mutant EGFR” (Eur J Med Chem, 2020).
pIC50: −log10 of the molar value. The source made the active and inactive calls.

Experiments:
HCC827 = experiment: Antiproliferative activity against human HCC827 cells expressing EGFR del19 mutant assessed as cell growth inhibition measured after 72 hrs by MTT assay; assay type: functional, cell-based; settings: HCC827, 72 h
In short: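 HCC827 cells were kept in RPMI-1640 with 10% heat-inactivated FBS, 1% sodium pyruvate, 1% glutamine and 1% penicillin-streptomycin at 37 °C and 5% CO₂, seeded at 3000–8000/well and rested 24 h. Compounds were applied as a concentration series for 72 h. MTT (5 mg/mL stock in PBS) was given for 4 h, then medium was removed and DMSO added. IC50 came from nonlinear regression (log inhibitor vs response).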

NCI-H1975 = experiment: Antiproliferative activity against human H1975 cells expressing EGFR L858R/T790M mutant assessed as cell growth inhibition measured after 72 hrs by MTT assay; assay type: functional, cell-based; settings: NCI-H1975, 72 h
In short: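 MTT assay on H1975 cells grown in RPMI-1640 with 10% heat-inactivated FBS and 1% penicillin-streptomycin at 37 °C and 5% CO₂. Cells were seeded at 3000–8000 per well and left 24 h, then exposed to a concentration series for 72 h. MTT (5 mg/mL stock in PBS) was added for 4 h, supernatant removed and formazan dissolved in DMSO. IC50 was fitted by nonlinear regression (log inhibitor vs response).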

[1] = tested on: von Hippel-Lindau disease tumor suppressor/Epidermal growth factor receptor (Homo sapiens), P00533+P40337 [UNDEFINED MUTATION]; experiment: Protac activity at VHL/EGFR del19 mutant in human HCC827 cells assessed as induction of EGFR degradation at 1 to 33 nM incubated for 24 hrs by Western blot analysis; assay type: cell-based; settings: dose 1-33 nM
In short: (§1)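 HCC827 cells seeded at 0.5–1 × 10⁶ per well, grown 24 h, then treated at the stated concentrations for 24 h. EGFR^del19 level by Western blot with anti-EGFR antibody and β-actin loading control.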

[2] = tested on: von Hippel-Lindau disease tumor suppressor/Epidermal growth factor receptor (Homo sapiens), P00533+P40337 [L858R,T790M]; experiment: Protac activity at VHL/EGFR L858R/T790M mutant in human H1975 cells assessed as induction of degradation of EGFR at 0.33 to 1 uM incubated for 24 hrs by Western blot analysis; assay type: cell-based; settings: NCI-H1975, dose 0.33-1 µM
In short: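 H1975 cells, after 24 h seeding, treated at the stated concentrations for 24 h. EGFR by Western blot with β-actin loading control.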

A-431 = experiment: Antiproliferative activity against human A431 cells expressing wild type EGFR assessed as cell growth inhibition measured after 72 hrs by MTT assay; assay type: functional, cell-based; settings: A-431, 72 h
In short: (§2)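 Cells were seeded at 3000–8000/well and allowed 24 h, then exposed to serial compound concentrations for 72 h. MTT (5 mg/mL stock in PBS) was added for 4 h, supernatant removed and DMSO added. IC50, defined as 50% growth inhibition, was derived by nonlinear regression (log inhibitor vs response).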

HepG2 = experiment: Antiproliferative activity against human HepG2 cells expressing VEGFR2 assessed as cell growth inhibition measured after 72 hrs by MTT assay; assay type: functional, cell-based; settings: HepG2, 72 h; in short: as §2
[3] = tested on: von Hippel-Lindau disease tumor suppressor/Epidermal growth factor receptor (Homo sapiens), P00533+P40337 [L858R,T790M]; experiment: Protac activity at VHL/EGFR L858R/T790M mutant in human H1975 cells assessed as induction of degradation of EGFR at 333 nM incubated for 48 hrs measured after compound wash-out for 48 hrs by Western blot analysis; assay type: cell-based; settings: NCI-H1975
In short: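 H1975 cells (RPMI-1640, 10% heat-inactivated FBS) exposed to 333 nM for 48 h. Medium then replaced with compound-free medium, and lysates collected at the stated times. EGFR read by Western blot; n = 2.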

[4] = tested on: von Hippel-Lindau disease tumor suppressor/Epidermal growth factor receptor (Homo sapiens), P00533+P40337 [UNDEFINED MUTATION]; experiment: Protac activity at VHL/EGFR del19 mutant in human HCC827 cells assessed as induction of EGFR degradation at 33 nM incubated for 24 hrs measured following drug wash-out for 24 hrs by Western blot analysis; assay type: cell-based
In short: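 HCC827 cells (RPMI-1640, 10% heat-inactivated FBS, 1% sodium pyruvate, 1% glutamine, 37 °C, 5% CO₂) treated at 33 nM for 24 h. Medium then replaced with compound-free medium, and protein harvested at the stated times. EGFR read by Western blot; n = 2.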

[5] = tested on: von Hippel-Lindau disease tumor suppressor/Epidermal growth factor receptor (Homo sapiens), P00533+P40337 [UNDEFINED MUTATION]; experiment: Protac activity at VHL/EGFR del19 mutant in human HCC827 cells assessed as induction of EGFR degradation at 33 nM measured after 24 hrs by Western blot analysis; assay type: cell-based; in short: as §1
[6] = tested on: von Hippel-Lindau disease tumor suppressor/Epidermal growth factor receptor (Homo sapiens), P00533+P40337 [UNDEFINED MUTATION]; experiment: Protac activity at VHL/EGFR del19 mutant in human HCC827 cells assessed as induction of EGFR degradation at 333 nM measured after 24 hrs by Western blot analysis; assay type: cell-based; in short: as §1
[7] = tested on: von Hippel-Lindau disease tumor suppressor/Epidermal growth factor receptor (Homo sapiens), P00533+P40337 [UNDEFINED MUTATION]; experiment: Protac activity at VHL/EGFR del19 mutant in human HCC827 cells assessed as induction of EGFR degradation at 33 nM by Western blot analysis; assay type: cell-based; settings: time 12-72 hrs, TDE = time-dependent effect
In short: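 Time course in HCC827 cells at 33 nM, with protein harvested at each stated time point. EGFR^del19 detected by Western blot.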

[8] = tested on: von Hippel-Lindau disease tumor suppressor/Epidermal growth factor receptor (Homo sapiens), P00533+P40337 [UNDEFINED MUTATION]; experiment: Protac activity at VHL/EGFR del19 mutant in human HCC827 cells assessed as maximal induction of EGFR degradation at 33 nM measured after 48 hrs by Western blot analysis; assay type: cell-based
In short: (§3)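 HCC827 cells seeded at 0.5–1 × 10⁶ per well, then treated at the stated concentrations for 48 h. EGFR by Western blot; n = 3. DC₅₀ (concentration giving 50% EGFR loss) by nonlinear regression, log(inhibitor) vs response.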

[9] = biological target: von Hippel-Lindau disease tumor suppressor/Epidermal growth factor receptor (Homo sapiens, UniProt P00533+P40337); experiment: Protac activity at VHL/EGFR del19 mutant in human HCC827 cells assessed as induction of EGFR degradation measured after 48 hrs by Western blot analysis; assay type: cell-based; in short: as §3
[10] = biological target: von Hippel-Lindau disease tumor suppressor/Epidermal growth factor receptor (Homo sapiens, UniProt P00533+P40337, T790M/L858R); experiment: Protac activity at VHL/EGFR L858R/T790M mutant in human H1975 cells assessed as induction of degradation of EGFR incubated for 48 hrs by Western blot analysis; assay type: cell-based; settings: nci-h1975
In short: (§4)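 H1975 cells exposed to the stated concentrations for 48 h. EGFR by Western blot; n = 3. DC₅₀ by nonlinear regression, log(inhibitor) vs response.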

[11] = tested on: von Hippel-Lindau disease tumor suppressor/Epidermal growth factor receptor (Homo sapiens), P00533+P40337 [L858R,T790M]; experiment: Protac activity at VHL/EGFR L858R/T790M mutant in human H1975 cells assessed as maximal induction of degradation of EGFR incubated for 48 hrs by Western blot analysis relative to control; assay type: cell-based; settings: NCI-H1975; in short: as §4
[12] = tested on: von Hippel-Lindau disease tumor suppressor/Epidermal growth factor receptor (Homo sapiens), P00533+P40337 [UNDEFINED MUTATION]; experiment: Protac activity at VHL/EGFR del19 mutant in human HCC827 cells assessed as induction of EGFR degradation at 33 to 333 nM measured after 24 hrs by Western blot analysis; assay type: cell-based; settings: dose 33-333 nM; in short: as §1

Row | Structure (SMILES) | pIC50 (HCC827) | pIC50 (NCI-H1975) | Activity [1] | Activity [2] | pIC50 (A-431) | pIC50 (HepG2) | Activity [3] | Activity [4] | Activity [5] | Activity [6] | Activity [7] | Emax [8] [%] | DC50 [9] [nM] | DC50 [10] [nM] | Emax [11] [%] | Activity [12]
1 | Cc1ncsc1-c1ccc(CNC(=O)[C@@H]2C[C@H](O)CN2C(=O)[C@@H](NC(=O)CCCCCCN2CCN(c3ccc(Nc4ncc5nc(Nc6ccccc6)n(C6CCCC6)c5n4)cc3)CC2)C(C)(C)C)cc1 | 7.80 | < 5.00 | inactive | inactive | – | – | – | – | – | – | – | – | – | – | – | –
2 | Cc1ncsc1-c1ccc(CNC(=O)[C@@H]2C[C@@H](O)CN2C(=O)[C@@H](NC(=O)CCCCCCCN2CCN(c3ccc(Nc4ncc5nc(Nc6ccccc6)n(C6CCCC6)c5n4)cc3)CC2)C(C)(C)C)cc1 | 9.12 | 6.01 | – | – | 6.48 | < 5.30 | Active | Active | Active | inactive | Tde | 74.8 | 3.54 | 151 | 80.3 | –
3 | C=CC(=O)Nc1cc(Nc2nccc(-c3cn(C)c4ccccc34)n2)c(OC)cc1N(C)CCN(C)C [OSIMERTINIB] | 9.01 | […] | – | – | […] | – | – | – | – | – | – | – | – | – | – | –
4 | Cc1ncsc1-c1ccc(CNC(=O)[C@@H]2C[C@@H](O)CN2C(=O)[C@@H](NCCOCCOCCOCCOCCN2CCN(c3ccc(Nc4ncc5nc(Nc6ccccc6)n(C6CCCC6)c5n4)cc3)CC2)C(C)(C)C)cc1 | 7.21 | 5.54 | – | – | – | < 5.30 | – | – | – | – | – | – | – | – | – | inactive
